Square brackets hold non-standard residues; d marks the D form. Peptide text beside a SMILES is read from it. dTrp(2-Me) = Cc1[nH]c2ccccc2c1C[C@@H](N)C(=O)O
How the values were obtained:
[1] = target: T1, Growth hormone secretagogue receptor type 1 (Homo sapiens, UniProt Q92847); test: Activity at human GHS1a receptor expressed in CHO cells assessed as intracellular calcium mobilization relative to 0.1 uM ghrelin; assay type: functional, cell-based
Rattus norvegicus [2] = test: Stimulation of cumulative food intake per 100 g body weight in Sprague-Dawley rat at 160 ug/kg, sc at 6 hrs; assay type: functional
Outline: (§1)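 Male Sprague-Dawley rats (125-150 g), singly housed and trained, given compound sc alone (cumulative food intake as g/100 g body weight, weighed hourly to 6 h); percentage variation calculated as (compound minus hexarelin 80 µg/kg intake)/hexarelin intake at 6 h. Mean ± SEM, ANOVA with Dunnett's test.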

Rattus norvegicus [3] = test: Stimulation of cumulative food intake in Sprague-Dawley rat at 160 ug/kg, sc at 6 hrs relative to 80 ug/kg hexarelin; assay type: functional; outline: as §1
[4] = target: T1, Growth hormone secretagogue receptor type 1; test: Agonist activity at human GHS1a receptor expressed in CHO cells assessed as induction of intracellular calcium mobilization; assay type: functional, cell-based; conditions: for Activity: filed as partial agonist
Outline: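 CHO cells transiently expressing hGHS-R1a via electroporation, Fluo-4AM loaded (1 µM, 1 h, 37 °C), calcium fluorescence read 60 s at ex 485/em 525 nm. EC50 from agonist dose-response curves, response as percentage of maximal signal from 10 µM ghrelin; triplicates, means of at least three experiments.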

[5] = target: T1, Growth hormone secretagogue receptor type 1; test: Displacement of [125I-His9]ghrelin from human GHS1a receptor expressed in LLC PK1 cells; assay type: cell-based
Outline: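 Membranes from LLC PK-1 cells transiently electroporated with hGHS-R1a (harvested about 48 h), 10 µg protein, incubated 60 min at 25 °C with 60 pM 125I-His9-ghrelin in Tris pH 7.3/MgCl2/EDTA/bacitracin buffer. Filtered, washed, gamma counted; nonspecific binding with 10 µM ghrelin. Triplicates, at least three experiments.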

[6] = target: T1, Growth hormone secretagogue receptor type 1; test: Antagonist activity at human GHS1a receptor expressed in CHO cells assessed as inhibition of ghrelin-induced intracellular calcium mobilization; assay type: functional, cell-based
Outline: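 Calcium flux (Fluo-4AM, ex 485/em 525 nm) in CHO cells transiently expressing hGHS-R1a. Antagonist inhibition curves against 0.1 µM ghrelin give IC50; Kb by Cheng-Prusoff, with Schild analysis of ghrelin EC50 shifts for pA2 and exact Kb. Signal as percentage of 10 µM ghrelin response; duplicates, at least three experiments.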

Rattus norvegicus [7] = test: Effect on growth hormone secretion in Sprague-Dawley rat at 80 ug/kg, sc; assay type: functional
Outline: (§2)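 Male 10-day-old Sprague-Dawley pups (~25 g), groups of eight, separated from dams 1 h before. Compounds in DMSO diluted with saline, sc; hexarelin 80 µg/kg, test compound 160 µg/kg; with combined treatment compound given 10 min before hexarelin. Killed 15 min later; plasma GH by rat GH enzyme immunoassay, ng/mL.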

Rattus norvegicus [8] = test: Stimulation of cumulative food intake in Sprague-Dawley rat at 80 ug/kg, sc at 6 hrs; assay type: functional; outline: as §1
Rattus norvegicus [9] = test: Inhibition of hexarelin-stimulated cumulative food intake in Sprague-Dawley rat at 80 ug/kg, sc at 6 hrs; assay type: functional
Outline: (§3)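 Male Sprague-Dawley rats (125-150 g), singly housed, acclimated and trained. Compound given sc at 0, 20, 80, 160 or 320 µg/kg at -10 min, then hexarelin 80 µg/kg sc at time 0. Food weighed hourly for 6 h, normalized as g/100 g body weight; 7-8 determinations, one-way ANOVA with Dunnett's test.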

Rattus norvegicus [10] = test: Inhibition of hexarelin-stimulated cumulative food intake in Sprague-Dawley rat at 160 ug/kg, sc at 6 hrs; assay type: functional; outline: as §3
Rattus norvegicus [11] = test: Inhibition of hexarelin-stimulated cumulative food intake in Sprague-Dawley rat at 20 ug/kg, sc at 6 hrs; assay type: functional; outline: as §3
Rattus norvegicus [12] = test: Effect on growth hormone secretion in Sprague-Dawley rat at 160 ug/kg, sc; assay type: functional; outline: as §2
Rattus norvegicus [13] = test: Inhibition of hexarelin-stimulated cumulative food intake in Sprague-Dawley rat at 320 ug/kg, sc at 6 hrs; assay type: functional; outline: as §3

T1 sequence (Q92847 whole entry): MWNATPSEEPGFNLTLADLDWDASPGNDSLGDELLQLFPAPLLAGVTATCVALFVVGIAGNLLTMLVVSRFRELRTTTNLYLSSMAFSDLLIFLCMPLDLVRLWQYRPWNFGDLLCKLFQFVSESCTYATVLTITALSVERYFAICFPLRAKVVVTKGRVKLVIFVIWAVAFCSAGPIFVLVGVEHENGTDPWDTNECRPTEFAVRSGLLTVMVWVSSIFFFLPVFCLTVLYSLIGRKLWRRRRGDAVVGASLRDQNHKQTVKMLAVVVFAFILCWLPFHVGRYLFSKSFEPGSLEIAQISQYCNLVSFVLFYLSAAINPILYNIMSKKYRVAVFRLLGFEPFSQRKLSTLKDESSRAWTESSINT

| Activity [1] [%] | IC50 [5] [nM] | Structure (SMILES) | Activity (Rattus norvegicus [2]) [g] | Activity (Rattus norvegicus [3]) [%] | further results |
| --- | --- | --- | --- | --- | --- |
| 80 |  | COc1ccccc1Cn1c(CCc2ccccc2)nnc1[C@@H](Cc1c[nH]c2ccccc12)NC(=O)C(C)(C)N | 0.29 | -57 | EC50 [4]: 98 nM |
| 0 | 660 | COc1ccc(Cn2c(Cc3c[nH]c4ccccc34)nnc2[C@@H](Cc2c[nH]c3ccccc23)NC(=O)C(C)(C)N)cc1 |  |  | Activity ([6]; filed as antagonist): Antagonist |
| 0 |  | COc1ccc(Cn2c(CCc3c[nH]c4ccccc34)nnc2[C@@H](Cc2c[nH]c3ccccc23)NC(=O)C(C)(C)N)cc1 | 0.06 | -31 |  |
| 66 | 410 | COc1ccccc1Cn1c(Cc2ccccc2)nnc1[C@@H](Cc1c[nH]c2ccccc12)NC(=O)C(C)(C)N |  |  | Activity ([6]; filed as partial agonist): Partial agonist |
| 0 | 60 | COc1ccc(Cn2c(CCc3ccccc3)nnc2[C@@H](Cc2c[nH]c3ccccc23)NC(=O)C(C)(C)N)c(OC)c1 |  |  | Kb [6]: 17 nM |
|  |  | Cc1[nH]c2ccccc2c1C[C@@H](NC(=O)[C@@H](N)Cc1c[nH]cn1)C(=O)N[C@@H](C)C(=O)N[C@@H](Cc1c[nH]c2ccccc12)C(=O)N[C@H](Cc1ccccc1)C(=O)N[C@@H](CCCCN)C(N)=O [EXAMORELIN] (H-H[dTrp(2-Me)]AW[dF]K-NH2) |  |  | Activity (Rattus norvegicus [7]): 170 ng/mL; Activity (Rattus norvegicus [8]): 1.01 g |
| 0 | 121 | COc1ccc(Cn2c(Cc3ccccc3)nnc2[C@@H](Cc2c[nH]c3ccccc23)NC(=O)C(C)(C)N)cc1 | 0.17 | -31 | Activity ([6]; filed as antagonist): Antagonist |
| 69 |  | Cc1ccc(Cn2c(CCc3c[nH]c4ccccc34)nnc2[C@@H](Cc2c[nH]c3ccccc23)NC(=O)C(C)(C)N)cc1 | 0.3 | -49 | EC50 [4]: 630 nM |
| 18 | 11 | CC(C)(N)C(=O)N[C@H](Cc1c[nH]c2ccccc12)c1nnc(CCCc2c[nH]c3ccccc23)n1CCc1ccccc1 | 0.75 | -21 | EC50 [4]: 15 nM |
| 0 | 145 | COc1ccc(Cn2c(CCCc3c[nH]c4ccccc34)nnc2[C@@H](Cc2c[nH]c3ccccc23)NC(=O)C(C)(C)N)cc1 |  |  | Kb [6]: 12 nM |
| 82 | 150 | CC(C)(N)C(=O)N[C@H](Cc1c[nH]c2ccccc12)c1nnc(CCc2c[nH]c3ccccc23)n1CCc1c[nH]c2ccccc12 | 0.27 | -25 | Activity [4]: Partial agonist |
| 85 | 14 | CC(C)(N)C(=O)N[C@H](Cc1c[nH]c2ccccc12)c1nnc(CCCc2c[nH]c3ccccc23)n1CCc1c[nH]c2ccccc12 | 0.22 | 54 | EC50 [4]: 140 nM |
| 0 | > 1000 | COc1cc(Cn2c(CCc3ccccc3)nnc2[C@@H](Cc2c[nH]c3ccccc23)NC(=O)C(C)(C)N)cc(OC)c1 |  |  | Activity ([6]; filed as antagonist): Antagonist |
|  | 15 | CC(C)(N)C(=O)N[C@H](Cc1c[nH]c2ccccc12)c1nnc(CCc2c[nH]c3ccccc23)n1Cc1ccccc1 | 0.02 | -4 | EC50 [4]: 64 nM |
| 28 | 55 | CC(C)(N)C(=O)N[C@H](Cc1c[nH]c2ccccc12)c1nnc(CCc2c[nH]c3ccccc23)n1Cc1ccc(Cl)c(Cl)c1 | 0.41 | -45 | Activity [4]: Partial agonist |
| 0 |  | COc1ccc(Cn2c(CCCc3ccccc3)nnc2[C@@H](Cc2c[nH]c3ccccc23)NC(=O)C(C)(C)N)cc1 |  |  | Kb [6]: 14 nM |
| 16 | 21 | Cc1ccc(Cn2c(CCCc3ccccc3)nnc2[C@@H](Cc2c[nH]c3ccccc23)NC(=O)C(C)(C)N)cc1 | 0.74 | -55 | EC50 [4]: 12 nM |
| 0 | 560 | COc1ccc(Cn2c(Cc3ccccc3)nnc2[C@@H](Cc2c[nH]c3ccccc23)NC(=O)C(C)(C)N)c(OC)c1 |  |  | Activity ([6]; filed as antagonist): Antagonist |
| 30 | 33 | CC(C)(N)C(=O)N[C@H](Cc1c[nH]c2ccccc12)c1nnc(CCCc2c[nH]c3ccccc23)n1Cc1ccccc1 | 0.01 | -97 | Activity (Rattus norvegicus [9]): 0.25 g; Activity (Rattus norvegicus [10]): 0.25 g; Activity (Rattus norvegicus [11]): 0.46 g; Activity (Rattus norvegicus [12]): 13 ng/mL; Activity (Rattus norvegicus [13]): 0.08 g; EC50 [4]: 49 nM |
| 0 | 108 | COc1ccc(Cn2c(CCc3c[nH]c4ccccc34)nnc2[C@@H](Cc2c[nH]c3ccccc23)NC(=O)C(C)(C)N)c(OC)c1 | 0.06 | -63 | Kb [6]: 14 nM |
| 82 |  | COc1cccc(Cn2c(CCc3ccccc3)nnc2[C@@H](Cc2c[nH]c3ccccc23)NC(=O)C(C)(C)N)c1 | 0.01 | -37 | EC50 [4]: 45 nM |
| 0 | 11 | COc1ccc(Cn2c(CCc3ccccc3)nnc2[C@@H](Cc2c[nH]c3ccccc23)NC(=O)C(C)(C)N)cc1 | 0.2 | -10 | Kb [6]: 5 nM |
| 62 | 195 | CCCCCCn1c(CCc2c[nH]c3ccccc23)nnc1[C@@H](Cc1c[nH]c2ccccc12)NC(=O)C(C)(C)N |  |  | Activity [4]: Partial agonist |
| 63 | 310 | CC(C)(N)C(=O)N[C@H](Cc1c[nH]c2ccccc12)c1nnc(CCc2ccccc2)n1CCc1ccccc1 |  |  | Activity [4]: Partial agonist |
| 82 | 550 | COc1ccc(CCn2c(CCc3ccccc3)nnc2[C@@H](Cc2c[nH]c3ccccc23)NC(=O)C(C)(C)N)cc1 |  |  | Activity [4]: Partial agonist |
| 20 | 400 | CC(C)(N)C(=O)N[C@H](Cc1c[nH]c2ccccc12)c1nnc(CCc2ccccc2)n1Cc1ccc(F)cc1 |  |  | Activity [4]: Partial agonist |
| 50 |  | COc1ccccc1Cn1c(CCc2c[nH]c3ccccc23)nnc1[C@@H](Cc1c[nH]c2ccccc12)NC(=O)C(C)(C)N |  |  | Activity ([6]; filed as partial agonist): Partial agonist |

— ChEMBL document CHEMBL1143012, “Synthesis and pharmacological in vitro and in vivo evaluations of novel triazole derivatives as ligands of the ghrelin receptor. 1” (J Med Chem, 2007)
